{"source": "paper PMC5774632", "about": "(Science translational medicine, 2017)", "molecules": {"B1": {"name": "pegfilgrastim (protein, chains of the INN, looked up)", "chain": "TPLGPASSLPQSFLLKCLEQVRKIQGDGAALQEKLCATYKLCHPEELVLLGHSLGIPWAPLSSCPSQALQLAGCLSQLHSGLFLYQGLLQALEGISPELGPTLDTLQLDVADFATTIWQQMEELGMAPALQPTQGAMPAFASAFQRRAGGVLVASHLQSFLEVSYRVLRHLAQP", "modifications": "PEG"}}, "key": {"[1]": {"conditions": "ref not given; cited from earlier work"}, "[2]": {"assay": "Terminal half-lives of SCLC standard of care chemotherapy agents", "assay_type": "in vivo", "conditions": "4 half-lives"}, "C57BL/6 mice": {"system": "C57BL/6 mice", "assay": "5FU survival assay", "assay_type": "in vivo, mouse", "conditions": "for survival in serial 5FU assay: 10-day intervals; for increase in median survival over controls / median survival: 100 mg/kg IP 12 h before each 5FU", "method_in_brief": "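Female C57BL/6 mice, 8–10 weeks old, got 150 mg/kg 5FU IP once every 7 or 10 days. Test compound was given IP at 50 or 100 mg/kg at 30 minutes, 12 hours and/or 24 hours before each 5FU dose. Mice were monitored daily.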"}, "murine HSPCs": {"system": "murine HSPCs", "assay": "In vivo G1T28 dose response and pharmacodynamic assay", "set-up": "species or system mouse", "method_in_brief": "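Female C57BL/6 mice, 8–10 weeks old, got a single IP dose of 50 or 100 mg/kg test compound. EdU 10 mg/kg IP followed at 0.5 to 168 h, and BM and thymus were harvested 2 h later. Surface-stained cells were live/dead-labelled, fixed in 5% formalin, permeabilised with saponin and click-stained with Alexa Fluor 555 azide. DNA was stained with 2 μg/ml DAPI before flow cytometry. n = 3–6 mice/dose/time point.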"}, "[3]": {"assay": "Human PK study, first-in-human Phase I, single IV infusion", "assay_type": "in vivo", "method_in_brief": "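Healthy volunteers got a single IV infusion (6–192 mg/m2), with blood sampled predose and at multiple later times. Plasma was spiked with D3-labelled internal standard and protein-precipitated with acetonitrile, then quantified by validated LC-MS/MS. Calibration was 0.5 to 1,000 ng/mL, weighted (1/x2) linear, LLOQ 0.5 ng/mL. PK parameters were derived by noncompartmental and compartmental methods.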"}, "BM HSCs": {"system": "BM HSCs", "assay": "H2B-GFP label dilution assay", "assay_type": "in vivo, mouse", "method_in_brief": "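Adult homozygous H2B-GFP;M2-rtTA mice got 2 mg/ml doxycycline in drinking water for 6 weeks. Two weeks after withdrawal, vehicle or 150 mg/kg test compound was gavaged 12 h before vehicle or 150 mg/kg 5FU. BM was harvested 4 weeks after 5FU, and Lin−c-Kit+Sca-1+CD150+CD48− HSC H2B-GFP dilution was curve-fitted. PI = daughter cells per labelled HSC; log2(PI) = divisions. Mean ± SD, 3–6 mice, 3 experiments.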"}, "HSCs": {"system": "HSCs", "assay": "Serial 5FU treatment and competitive BM reconstitution assay", "assay_type": "in vivo, mouse", "conditions": "for long-term reconstitution of PB lineages by donor HSCs, primary transplantation: vs 5FU only", "method_in_brief": "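Donors were female CD45.1 mice given 4 rounds of PBS or 150 mg/kg 5FU at 3-week intervals; some got 150 mg/kg test compound by gavage (vehicle 50 mM citrate, pH 4.0) 30 min before each 5FU. Eight weeks after the last dose, 500,000 donor BM cells plus 500,000 CD45.2 competitor cells went into C57BL/6 recipients irradiated with 2 × 540 rads. Five donors per group, five recipients each. Lineage chimerism was tracked in PB every 4 weeks for ≥16 weeks.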"}, "[4]": {"assay": "Human safety and tolerability assessment, Phase I healthy volunteers", "assay_type": "in vivo", "method_in_brief": "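Single-centre, double-blind, randomised, placebo-controlled (3:1) single-dose IV study in healthy adults aged 18–60, BMI 18–32 kg/m2, ≥50 kg. Doses were 6, 12, 24, 48, 96 or 192 mg/m2. Subjects stayed in clinic Day −1 to Day 5 and returned Days 7, 10 and 14. Monitoring covered AEs, clinical laboratory tests, vital signs, 12-lead ECG and physical examination. Toxicity was graded by CTCAE v4.0.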"}, "BM progenitors": {"system": "BM progenitors", "assay": "Single dose 5FU hematologic recovery and methylcellulose colony formation assay", "assay_type": "in vivo, mouse"}, "human BM HSPCs": {"system": "human BM HSPCs", "assay": "Human BM proliferation assay", "assay_type": "in vivo", "conditions": "192 mg/m^2, 24 hours after dose", "method_in_brief": "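Healthy volunteers in the 192 mg/m2 single-IV-dose cohort each gave one bone marrow aspirate: predose (n = 5), 24 h (n = 3) or 32 h (n = 4). Lineages were identified by flow cytometry with CD45, CD34, CD14, CD11b, CD71 and CD61. Cell cycle phase (G0/G1 vs S/G2/M) came from DRAQ5 DNA content.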"}, "[5]": {"system": "RB-expressing human cell lines", "conditions": "vast majority of RB-expressing human cell lines; cited from earlier work"}, "[6]": {"conditions": "after intraperitoneal injection; cited from earlier work"}, "[7]": {"conditions": "after G1T28 treatment, single IP 50 or 100 mg/kg"}, "[8]": {"conditions": "human, plasma, intravenous, 192 mg/m2"}, "[9]": {"conditions": "G1T28 12 hours before single 5FU, 4 weeks after 5FU"}, "[10]": {"conditions": "single agent, 6 weeks after doxycycline removal"}, "[11]": {"conditions": "4 rounds of 5FU at 3-week intervals"}}}
{"molecule": "COc1cc([C@@H]2c3cc4c(cc3[C@@H](O[C@@H]3O[C@@H]5CO[C@@H](C)O[C@H]5[C@H](O)[C@H]3O)[C@H]3COC(=O)[C@H]23)OCO4)cc(OC)c1O", "note": "[etoposide]", "values": [{"measurement": "terminal half-life", "setting": "[1]", "value": 7.5, "unit": "h"}, {"measurement": "fraction cleared during a 32-hour G1 arrest", "setting": "[2]", "value": "approximately 94%"}]}
{"molecule": "CN(C)C(=O)c1cc2cnc(Nc3ccc(N4CCNCC4)cn3)nc2n1C1CCCC1", "note": "[ribociclib, reference compound]", "values": [{"measurement": "survival in serial 5FU assay", "setting": "C57BL/6 mice", "value": "survival benefit"}]}
{"molecule": "CN1CCN(c2ccc(Nc3ncc4cc5n(c4n3)C3(CCCCC3)CNC5=O)nc2)CC1", "note": "[G1T28, trilaciclib]", "values": [{"measurement": "duration of reduction in EdU incorporation in HSCs before recovery", "setting": "murine HSPCs; [7]", "value": "up to 36 hours"}, {"measurement": "time of minimum EdU incorporation and S/G2/M cell frequency in HSCs", "setting": "murine HSPCs; [7]", "value": 12, "unit": "h"}, {"measurement": "EdU incorporation (S-phase cells) in all hematopoietic cell types", "setting": "murine HSPCs; single IP dose, 12 hours after treatment", "value": "dose-dependent reduction in EdU incorporation"}, {"measurement": "end of fast α-phase of elimination", "setting": "[3]; after end of infusion", "value": "approximately 4 h"}, {"measurement": "end of β-phase of elimination", "setting": "[3]; after end of infusion", "value": "approximately 36 h"}, {"measurement": "half-life", "setting": "[3]; human, plasma, intravenous", "value": "5.32 to 9.28", "unit": "h"}, {"measurement": "Cmax", "setting": "[3]; [8]", "value": 1700, "unit": "ng/mL"}, {"measurement": "half-life", "setting": "[3]; [8]", "value": "12.9 to 14.7", "unit": "h"}, {"measurement": "Tmax", "setting": "[3]; human, plasma, iv", "value": "0.25 to 0.47", "unit": "h"}, {"measurement": "contribution of the terminal phase to the effective half-life", "setting": "[3]; in vivo", "value": "15-20%"}, {"measurement": "average number of HSC divisions", "setting": "BM HSCs; [9]", "value": "4.6 ± 0.4", "unit": "divisions"}, {"measurement": "proliferation index (PI)", "setting": "BM HSCs; [9]", "value": "25.2 ± 4.7"}, {"measurement": "average number of HSC divisions", "setting": "BM HSCs; [10]", "value": "2.4 ± 1.0", "unit": "divisions"}, {"measurement": "proliferation index (PI)", "setting": "BM HSCs; [10]", "value": "6.2 ± 2.6"}, {"measurement": "long-term reconstitution of PB lineages by donor HSCs, primary transplantation", "setting": "HSCs; [11]", "value": "enhanced reconstitution of all lineages"}, {"measurement": "reconstitution in secondary recipients", "setting": "HSCs; secondary transplantation 32 weeks after initial transplantation", "value": "significantly greater overall reconstitution"}, {"measurement": "increase in median survival over controls", "setting": "C57BL/6 mice; 5FU at 7-day intervals", "value": 55, "unit": "%"}, {"measurement": "median survival", "setting": "C57BL/6 mice; 5FU at 7-day intervals", "value": 28, "unit": "days"}, {"measurement": "increase in median survival over controls", "setting": "C57BL/6 mice; 5FU at 10-day intervals", "value": 125, "unit": "%"}, {"measurement": "median survival", "setting": "C57BL/6 mice; 5FU at 10-day intervals", "value": 63, "unit": "days"}, {"measurement": "survival protection", "setting": "C57BL/6 mice; 10-day assay, G1T28 30 minutes before each 5FU", "value": "Marked protection"}, {"measurement": "survival protection over treatment at −30 min alone", "setting": "C57BL/6 mice; 10-day assay, G1T28 given twice, −24 h and −30 min", "value": "no additional protection"}, {"measurement": "clinical laboratory testing, vital signs, ECG, physical examination, body weight", "setting": "[4]; all treatment groups", "value": "no clinically relevant changes"}, {"measurement": "most frequently reported TEAEs", "setting": "[4]; single IV infusion", "value": "headache and nausea"}, {"measurement": "severe or life-threatening TEAEs", "setting": "[4]; single IV infusion", "value": "No TEAEs of severe or life-threatening intensity were reported"}, {"measurement": "tolerability", "setting": "[4]; single IV infusion, all test doses", "value": "well tolerated"}, {"measurement": "peripheral blood cell counts", "setting": "[4]; single dose, up to 14 days after infusion", "value": "did not significantly alter"}, {"measurement": "colony-forming cells surviving", "setting": "BM progenitors; 1 and 2 days after 5FU treatment", "value": "increased the number of colony-forming cells"}, {"measurement": "PB count recovery", "setting": "BM progenitors; G1T28 30 minutes before single 5FU", "value": "significantly accelerated the PB count recovery"}, {"measurement": "reduction in S/G2/M cell frequency of total BM cells", "setting": "human BM HSPCs", "value": 45, "unit": "%"}]}
{"molecule": "N.N.O=C([O-])C1(C(=O)[O-])CCC1.[Pt+2]", "note": "[carboplatin]", "values": [{"measurement": "terminal half-life", "setting": "[1]", "value": 6, "unit": "h"}]}
{"molecule": "CC(=O)c1c(C)c2cnc(Nc3ccc(N4CCNCC4)cn3)nc2n(C2CCCC2)c1=O", "note": "[palbociclib, reference compound]", "values": [{"measurement": "survival in serial 5FU assay", "setting": "C57BL/6 mice", "value": "survival benefit"}, {"measurement": "EC50", "setting": "[5]", "value": "> 2000", "unit": "nM"}]}
{"molecule": "O=c1[nH]cc(F)c(=O)[nH]1", "note": "[5FU, 5-fluorouracil, reference compound]", "values": [{"measurement": "plasma t1/2", "setting": "[6]", "value": "0.167 to 0.333", "unit": "h"}, {"measurement": "average number of HSC divisions", "setting": "BM HSCs; [10]", "value": "5.3 ± 0.5", "unit": "divisions"}, {"measurement": "proliferation index (PI)", "setting": "BM HSCs; [10]", "value": "41.3 ± 5.4"}]}
{"molecule": "B1", "values": [{"measurement": "long-term HSC function, combined use of pegfilgrastim with G1T28", "setting": "HSCs; [11]", "value": "abolished the HSC protective effect of G1T28"}, {"measurement": "long-term reconstitution of PB lineages by donor HSCs, primary transplantation", "setting": "HSCs; [11]", "value": "did not benefit long-term HSC function"}, {"measurement": "survival in serial 5FU assay", "setting": "C57BL/6 mice", "value": "survival benefit"}]}
